Here are results for 51 molecules from PubChem BioAssay AID623897 (Broad Institute, 2012).

Several values for one entry are separate records, joined by “and”; a condition that tells them apart may be missing. Identical values can stand only once. Activity calls are given as the source filed them.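 How the source made its calls: active means fitted AC50 at or below twice the top valid tested dose for that sample, with falling signal; inconclusive means flat curve with 30 to 70% inhibition, or poor fit; inactive means the rest.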

Usually AC50 stands for the midpoint of the concentration-response curve, whichever way the signal moves.

Assay [1] can be described thus: growth inhibition of C. albicans CaCi-17, confirmation, retest at dose, dry powder, set 2 (AID 623897). The note with it: C. albicans CaCi-17 growth, Alamar Blue fluorescence, 48 h; at 26 µM (top of the series). Summed up:
(§1)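 Medium – RPMI 1640, MOPS-buffered, with added uridine and glucose · Schedule – 48 h static growth at 37 °C, then 2 h Alamar Blue · Measured by – Alamar Blue fluorescence · Controls – amphotericin B positive control, 10 µM final per well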
A general note: The colour change of resazurin is a common sign of viable cells or microbes.

In assay [2] the test system is C. albicans CaCi-17 growth, Alamar Blue fluorescence, 48 h. Described as above. The procedure, abridged: as §1

With `CCOC(=O)N1C(=O)C2(CCCCC2)N(c2ccc(C(C)C)cc2)C1=S`, the activity change, negative = inhibition in assay [1] is 8.52% (inactive).

Regarding `Cc1ccc(N2C(=S)N(C(=O)OCc3ccccc3)C(=O)C23CCCCC3)cc1`, in assay [1], the activity change, negative = inhibition was 5.07% (inactive).

For `CCOC(=O)N1C(=O)C2(CCCCC2)N(c2ccc(C(C)(C)C)cc2)C1=S`, the AC50 in assay [2] is > 52 µM (inactive).

For the molecule `Cc1ccc(N2CC(=O)NC2=S)cc1`, the AC50 in assay [2] was > 52 µM (inactive).

`CCCc1ccc(N2C(=S)N(C(=O)OCC)C(=O)C23CCCCC3)cc1`: the activity change, negative = inhibition in assay [1] is -11.5% (inactive).

Regarding `CCOC(=O)N1C(=S)N(c2ccc(C)cc2)C(=O)C12CCCCC2`, the activity change, negative = inhibition in assay [1] is 3.4% (inactive).

With `CCOC(=O)N1C(=O)N(c2ccc(C)cc2)C2(CCCCC2)C1=O`, the AC50 in assay [2] was > 52 µM (inactive).

In the case of `Cc1ccc(N2CC(=O)NC2=O)cc1`, in assay [1], the activity change, negative = inhibition was -8.61% (inactive).

Regarding `CCOC(=O)N1C(=O)C2(CCCC2)N(c2ccc(C)cc2)C1=S`, the activity change, negative = inhibition in assay [1] was 1.68% (inactive).

As to `Cc1ccc(N2C(=O)C3(CCCCC3)NC2=S)cc1`, the activity change, negative = inhibition in assay [1] was 5.29% (inactive).

For the molecule `CCOC(=O)N1C(=O)C2(CCCCC2)N(c2ccccc2C)C1=S`, the concentration at half-maximal activity (AC50) in assay [2] is 23.9 µM.

For `CCOC(=O)N1C(=O)C2(CCCCC2)N(Cc2ccccc2)C1=S`, the AC50 in assay [2] was 22.8 µM.

With `O=C1NC(=S)N(c2ccccc2)C12CCCCC2`, the AC50 in assay [2] was > 52 µM (inactive).

On to `CCOC(=O)N1C(=O)C2(CCCCC2)N(c2ccc(C#N)cc2)C1=S`, for which the AC50 in assay [2] was 1.76 µM.

Regarding `Cc1ccc(N2C(=O)N(C)C(=O)C23CCCCC3)cc1`, the activity change, negative = inhibition in assay [1] was 0.531% (inactive).

In the case of `CCOC(=O)N1C(=O)C2(CCCCC2)N(c2cccc(C)c2)C1=S`, the AC50 in assay [2] was 8.16 µM.

As for `CCOC(=O)N1C(=O)C2(CCCCC2)NC1=S`, the activity change, negative = inhibition in assay [1] was -0.208% (inactive).

Consider `CCOC(=O)N1C(=O)C2(CCCCC2)N(c2ccc(C(F)(F)F)cc2)C1=S`, for which the AC50 in assay [2] is 16.2 µM.

For the molecule `Cc1ccc(N2C(=S)NC(=O)C2(C)C)cc1`, in assay [1], the activity change, negative = inhibition was 2.64% (inactive).

As for `O=C1NC(=S)NC12CCCCC2`, the activity change, negative = inhibition in assay [1] is 2.58% (inactive).

Take `CCOC(=O)N1C(=S)NC(=O)C12CCCCC2`: the activity change, negative = inhibition in assay [1] was 8.62% (inactive).

Take `CCOC(=O)N1C(=O)C2(CCOCC2)N(c2ccc(C)cc2)C1=S`: in assay [1], the activity change, negative = inhibition was 0.474% (inactive).

Regarding `CCCCN1C(=O)N(c2ccc(C)cc2)C2(CCCCC2)C1=O`, in assay [1], the activity change, negative = inhibition is 9.41% (inactive).

For `Cc1ccc(N2C(=O)C(=O)NC2=S)cc1`, in assay [1], the activity change, negative = inhibition is 5.65% (inactive).

Regarding `CCOC(=O)N1C(=O)C2(CCCCC2)N(c2ccc(CC)cc2)C1=S`, in assay [1], the activity change, negative = inhibition was -31.8% (inactive).

As to `Cc1ccc(N2C(=S)NC(=O)C23CCOCC3)cc1`, in assay [2], the AC50 is > 52 µM (inactive).

Consider `Cc1ccc(N2C(=S)N(S(C)(=O)=O)C(=O)C23CCCCC3)cc1`, for which the activity change, negative = inhibition in assay [1] is 3.7% (inactive).

With `Cc1ccc(N2C(=S)N(C(=O)OC(C)C)C(=O)C23CCCCC3)cc1`, the activity change, negative = inhibition in assay [1] was 7.31% (inactive).

Consider `CC(C)N1C(=S)NC(=O)C12CCCCC2`, for which the activity change, negative = inhibition in assay [1] was -18.9% (inactive).

`CCOC(=O)N1C(=S)N(c2ccc(C)cc2)C2(CCCCC2)C1=NCc1ccccc1`: the activity change, negative = inhibition in assay [1] is 5.9% (inactive).

Consider `CCOC(=O)N1C(=O)C2(CCC2)N(c2ccc(C)cc2)C1=S`, for which the activity change, negative = inhibition in assay [1] is 13.1% (inactive).

On to `Cc1ccc(N2C(=S)NC(=O)C23CCCC3)cc1`, for which, in assay [1], the activity change, negative = inhibition was 4.84% (inactive).

As for `CCOC(=O)N1C(=O)C2(CCCCC2)N(c2ccc(F)cc2)C1=S`, the AC50 in assay [2] is 0.946 µM.

On to `CCOC(=O)N1C(=O)C2(CCCCC2)N(c2ccc(Cl)cc2)C1=S`, for which, in assay [2], the AC50 was 1.37 µM.

Turning to `Cc1ccc(N2C(=S)NC(=O)C23CCCCC3)cc1`, in assay [1], the activity change, negative = inhibition was -4.65% (inactive).

`O=C1NC(=S)N(Cc2ccccc2)C12CCCCC2`: the activity change, negative = inhibition in assay [1] was 0.955% (inactive).

On to `Cc1ccc(N2C(=S)N(C)C(=O)C23CCCCC3)cc1`, for which, in assay [1], the activity change, negative = inhibition was -21% (inactive). For the same molecule, in assay [2], the AC50 is > 52 µM (inactive).

As to `CCCC(=O)N1C(=O)C2(CCCCC2)N(c2ccc(C)cc2)C1=S`, in assay [1], the activity change, negative = inhibition is 8.69% (inactive).

Turning to `Cc1ccc(N2C(=O)NC(=O)C23CCCCC3)cc1`, the activity change, negative = inhibition in assay [1] was 5.65% (inactive).

In the case of `Cc1ccc(N2C(=S)NC(=O)C23CCC3)cc1`, in assay [2], the AC50 was > 52 µM (inactive).

Consider `CCOC(=O)N1C(=O)C2(CCCCC2)N(c2ccc(C)cc2)C1=S`, for which, in assay [2], the AC50 was 8.5 µM and 9.7 µM.

Consider `CCOC(=O)N1C(=O)C2(CCCCC2)N(c2ccc(-c3ccccc3)cc2)C1=S`, for which the AC50 in assay [2] was > 52 µM (inactive).

`O=C1NC(=S)N(c2ccc(F)cc2)C12CCCCC2`: in assay [1], the activity change, negative = inhibition was -18.2% (inactive).

With `CCCOC(=O)N1C(=O)C2(CCCCC2)N(c2ccc(C)cc2)C1=S`, in assay [1], the activity change, negative = inhibition is 17.3% (inactive).

In the case of `CCOC(=O)N1C(=O)C2(CCCCC2)N(c2ccccc2)C1=S`, the AC50 in assay [2] is 4.15 µM.

For the molecule `CCOC(=O)N1C(=O)C(C)(C)N(c2ccc(C)cc2)C1=S`, the activity change, negative = inhibition in assay [1] is 11.1% (inactive).

As for `CCCCN1C(=O)C2(CCCCC2)N(c2ccc(C)cc2)C1=S`, in assay [1], the activity change, negative = inhibition was -7.78% (inactive).

As for `Cc1ccc(N2C(=S)N(C(=O)Oc3ccccc3)C(=O)C23CCCCC3)cc1`, the activity change, negative = inhibition in assay [1] is 1.41% (inactive).

In the case of `CCOC(=O)N1C(=O)C2(CCCCC2)N(C(C)C)C1=S`, in assay [1], the activity change, negative = inhibition is -6.94% (inactive).

Turning to `CC1/C=C/C=C\C=C\C=C\C=C\C=C\C=C\C(O[C@H]2OC(C)C(O)C(N)C2O)CC2OC(O)(CC(O)CC(O)C(O)CCC(O)CC(O)CC(=O)OC(C)C(C)C1O)CC(O)C2C(=O)O` (some centres not stated), the AC50 in assay [2] was 0.0301 µM.

Regarding `COC(=O)N1C(=O)C2(CCCCC2)N(c2ccc(C)cc2)C1=S`, in assay [2], the half-maximal activity concentration (AC50) was 17.1 µM.
